Laboratory results published in ChEMBL document CHEMBL1926537, “Catalytic inhibition of eukaryotic topoisomerases I and II by flavonol glycosides extracted from Vicia faba and Lotus edulis” (J Nat Prod, 2011).
pIC50: −log10 of the molar value. The source made the active and inactive calls. The calls are words filed in the database; no cut-off is given here.

What was measured:
Triticum aestivum [1] = assay: Inhibition of wheat germ topoisomerase 1-mediated relaxation of supercoiled DNA at 500 uM after 45 mins
Outline: (§1)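 Tested at 500 μM, then 75–1000 μM. Percent inhibition derived from the supercoiled fraction on 0.8% agarose gels stained with ethidium; IC50 at 50% inhibition of relaxation; triplicate, mean ± SEM.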

[2] = Inhibition of wheat germ topoisomerase 1-mediated relaxation of supercoiled DNA after 45 mins; design: species or system Triticum aestivum; outline: as §1
DNA topoisomerase 1 = biological target: T1, DNA topoisomerase 1 (Homo sapiens, UniProt P11387); assay: Inhibition of human topoisomerase 1-mediated relation of supercoiled DNA after 45 mins
T1 sequence (P11387 whole entry): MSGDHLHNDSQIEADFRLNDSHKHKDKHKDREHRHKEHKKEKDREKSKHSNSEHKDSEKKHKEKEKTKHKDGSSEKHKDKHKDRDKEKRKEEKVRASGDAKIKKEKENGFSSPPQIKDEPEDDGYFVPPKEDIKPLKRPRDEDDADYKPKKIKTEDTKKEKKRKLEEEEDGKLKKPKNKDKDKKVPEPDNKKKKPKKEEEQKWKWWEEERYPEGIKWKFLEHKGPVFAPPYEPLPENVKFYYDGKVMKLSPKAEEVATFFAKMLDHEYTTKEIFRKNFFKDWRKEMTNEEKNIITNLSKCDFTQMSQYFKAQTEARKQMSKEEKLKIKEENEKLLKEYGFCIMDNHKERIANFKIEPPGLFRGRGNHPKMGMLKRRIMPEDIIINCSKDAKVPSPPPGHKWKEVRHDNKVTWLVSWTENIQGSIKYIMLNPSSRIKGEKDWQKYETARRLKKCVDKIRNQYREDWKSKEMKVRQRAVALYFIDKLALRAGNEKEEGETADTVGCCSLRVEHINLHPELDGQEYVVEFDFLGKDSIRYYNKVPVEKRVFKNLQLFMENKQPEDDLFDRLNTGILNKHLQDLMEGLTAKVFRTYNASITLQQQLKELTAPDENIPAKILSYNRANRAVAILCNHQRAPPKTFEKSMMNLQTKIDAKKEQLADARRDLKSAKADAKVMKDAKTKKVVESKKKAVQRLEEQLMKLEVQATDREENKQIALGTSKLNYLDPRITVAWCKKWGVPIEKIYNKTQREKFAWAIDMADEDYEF
Outline: (§2)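 Screened at 500 μM, then 100–500 μM. Read-out is 0.8% agarose gel with ethidium stain and densitometry of the supercoiled fraction. IC50 is the 50% inhibition of relaxation; triplicate, mean ± SEM.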

[3] = biological target: T2, DNA topoisomerase 1 (Homo sapiens) (UniProt P11387); assay: Inhibition of human topoisomerase 1-mediated relation of supercoiled DNA at 500 uM after 45 mins; outline: as §2
T2 sequence (whole entry): T1 sequence (P11387 whole entry)

[4] = biological target: T3, DNA topoisomerase 2-alpha (Homo sapiens, UniProt P11388); assay: Inhibition of human topoisomerase 2-mediated relation of supercoiled DNA at 500 uM after 60 mins
[5] = biological target: T3, DNA topoisomerase 2-alpha; assay: Inhibition of human topoisomerase 2-mediated relation of supercoiled DNA after 60 mins
[6] = biological target: T3, DNA topoisomerase 2-alpha; assay: Inhibition of human topoisomerase 2-mediated relation of supercoiled DNA at 100 to 1000 uM after 60 mins
[7] = biological target: T2, DNA topoisomerase 1 (Homo sapiens); assay: Inhibition of human topoisomerase 1-mediated relation of supercoiled DNA at 100 uM after 45 mins; outline: as §2
Triticum aestivum [8] = assay: Inhibition of wheat germ topoisomerase 1-mediated relaxation of supercoiled DNA at 75 uM after 45 mins; outline: as §1
Triticum aestivum [9] = assay: Inhibition of wheat germ topoisomerase 1-mediated relaxation of supercoiled DNA at 1000 uM after 45 mins; outline: as §1
[10] = biological target: T3, DNA topoisomerase 2-alpha; assay: Inhibition of human topoisomerase 2-mediated relation of supercoiled DNA at 100 uM after 60 mins
MCF7 [11] = assay: Growth inhibition of human MCF7 cells after 48 hrs by XTT assay; assay type: functional, cell-based; details: MCF7, 48 h
Outline: (§3)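 XTT assay; HeLa, MCF7 and HepG2 seeded at 1.5 × 104, 2 × 104 and 3.5 × 10^4 cells/well in DMEM with 10% heat-inactivated FBS and penicillin/streptomycin, grown 24 h at 37 °C in 5% CO2. Compound added in DMEM-PS (100–500 μM) for 48 h, then XTT 4 h; OD at 450 nm, reference 650 nm. Etoposide 100 μM positive control; mean ± SEM.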

HeLa [12] = assay: Growth inhibition of human HeLa cells after 48 hrs by XTT assay; assay type: functional, cell-based; outline: as §3
HepG2 [13] = assay: Growth inhibition of human HepG2 cells after 48 hrs by XTT assay; assay type: functional, cell-based; details: HepG2, 48 h; outline: as §3
[14] = biological target: T3, DNA topoisomerase 2-alpha; assay: Inhibition of human topoisomerase 2-mediated relation of supercoiled DNA at 400 uM after 60 mins
[15] = biological target: T3, DNA topoisomerase 2-alpha; assay: Inhibition of human topoisomerase 2-mediated relation of supercoiled DNA at 800 uM after 60 mins
MCF7 [16] = assay: Growth inhibition of human MCF7 cells at 100 uM after 48 hrs by XTT assay; assay type: functional; details: MCF7, 48 h, read-out: GI; outline: as §3
HeLa [17] = assay: Growth inhibition of human HeLa cells at 100 uM after 48 hrs by XTT assay; assay type: functional; details: read-out: GI; outline: as §3
HepG2 [18] = assay: Growth inhibition of human HepG2 cells at 100 uM after 48 hrs by XTT assay; assay type: functional; details: HepG2, 48 h, read-out: GI; outline: as §3

T3 sequence (P11388 whole entry): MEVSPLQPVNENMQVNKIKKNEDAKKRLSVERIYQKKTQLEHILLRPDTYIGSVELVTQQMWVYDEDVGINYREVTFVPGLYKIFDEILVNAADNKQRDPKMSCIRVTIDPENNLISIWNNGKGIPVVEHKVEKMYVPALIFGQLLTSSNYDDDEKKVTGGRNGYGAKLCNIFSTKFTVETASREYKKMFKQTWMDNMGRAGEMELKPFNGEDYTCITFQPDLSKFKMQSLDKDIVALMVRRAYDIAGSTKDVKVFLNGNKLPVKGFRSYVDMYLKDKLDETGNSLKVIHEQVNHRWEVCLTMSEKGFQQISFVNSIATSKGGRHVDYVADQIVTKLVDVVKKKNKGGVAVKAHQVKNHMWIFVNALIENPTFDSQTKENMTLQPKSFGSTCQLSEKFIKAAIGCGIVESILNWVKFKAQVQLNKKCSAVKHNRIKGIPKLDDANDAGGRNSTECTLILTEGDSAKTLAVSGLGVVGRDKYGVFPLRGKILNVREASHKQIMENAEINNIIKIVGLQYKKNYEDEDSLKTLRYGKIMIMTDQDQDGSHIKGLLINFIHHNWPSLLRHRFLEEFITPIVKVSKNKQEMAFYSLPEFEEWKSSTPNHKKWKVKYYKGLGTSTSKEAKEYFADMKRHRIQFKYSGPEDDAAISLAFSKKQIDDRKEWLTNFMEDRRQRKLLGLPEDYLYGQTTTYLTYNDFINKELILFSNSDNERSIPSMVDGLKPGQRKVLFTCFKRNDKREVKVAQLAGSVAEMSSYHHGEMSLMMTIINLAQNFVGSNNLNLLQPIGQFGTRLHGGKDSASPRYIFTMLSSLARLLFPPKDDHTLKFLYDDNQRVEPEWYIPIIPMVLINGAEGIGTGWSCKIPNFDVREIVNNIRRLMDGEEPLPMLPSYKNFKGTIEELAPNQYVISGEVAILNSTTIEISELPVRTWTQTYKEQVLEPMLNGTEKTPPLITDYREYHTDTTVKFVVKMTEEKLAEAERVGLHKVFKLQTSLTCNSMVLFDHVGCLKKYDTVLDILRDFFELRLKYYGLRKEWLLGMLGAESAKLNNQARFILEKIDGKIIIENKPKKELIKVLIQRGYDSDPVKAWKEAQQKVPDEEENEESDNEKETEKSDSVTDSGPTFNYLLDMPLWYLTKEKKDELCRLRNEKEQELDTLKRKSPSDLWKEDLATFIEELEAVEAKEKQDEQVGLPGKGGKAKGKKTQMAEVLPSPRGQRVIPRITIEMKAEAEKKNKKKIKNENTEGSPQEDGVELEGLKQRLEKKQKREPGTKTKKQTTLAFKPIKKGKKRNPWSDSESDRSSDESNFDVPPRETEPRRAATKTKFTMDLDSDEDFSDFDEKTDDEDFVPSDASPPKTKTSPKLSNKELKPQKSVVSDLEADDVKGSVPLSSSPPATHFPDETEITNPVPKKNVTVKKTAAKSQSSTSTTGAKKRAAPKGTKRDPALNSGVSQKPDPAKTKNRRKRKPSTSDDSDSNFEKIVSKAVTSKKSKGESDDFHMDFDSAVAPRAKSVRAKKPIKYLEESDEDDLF

Structure (SMILES) | inhibition (Triticum aestivum [1]) | pIC50 [2] | pIC50 (DNA topoisomerase 1) | inhibition [3] | inhibition [4] | pIC50 [5] | inhibition [6] | further results
C[C@@H]1O[C@@H](Oc2cc(O)c3c(=O)c(O[C@@H]4OC[C@H](O)[C@H](O)[C@H]4O)c(-c4ccc(O)cc4)oc3c2)[C@H](O)[C@H](O)[C@H]1O | Active | 3.62 | 3.60 | Active | Active | 3.48 | Dose-dependent effect | 
C[C@@H]1O[C@@H](Oc2cc(O)c3c(=O)c(O[C@@H]4O[C@H](CO)[C@H](O)[C@H](O)[C@H]4O[C@@H]4O[C@@H](C)[C@H](O)[C@@H](O)[C@H]4O)c(-c4ccc(O)cc4)oc3c2)[C@H](O)[C@H](O)[C@H]1O | Active | 3.82 | 3.59 | Active | Active |  |  | 
C[C@@H]1O[C@@H](Oc2cc(O)c3c(=O)c(O[C@H]4OC[C@@](O)(CO)[C@@H]4O)c(-c4ccc(O)cc4)oc3c2)[C@H](O)[C@H](O)[C@H]1O |  |  |  |  | Active | 3.26 | Dose-dependent effect | inhibition [14]: 44%; inhibition [15]: 80%
COc1cc([C@@H]2c3cc4c(cc3[C@@H](O[C@@H]3O[C@@H]5CO[C@@H](C)O[C@H]5[C@H](O)[C@H]3O)[C@H]3COC(=O)[C@H]23)OCO4)cc(OC)c1O [ETOPOSIDE] |  |  |  |  |  |  |  | inhibition of growth at 100 µM (MCF7 [16]): 100%; inhibition of growth at 100 µM (HeLa [17]): 100%; inhibition of growth at 100 µM (HepG2 [18]): 100%

The next lines start with results.

inhibition (Triticum aestivum [1]) | pIC50 [2] | pIC50 (DNA topoisomerase 1) | inhibition [3] | inhibition [4] | pIC50 [5] | inhibition [6] | Structure (SMILES) | further results
Active | 3.70 | 3.74 | Active | Active |  |  | C[C@@H]1O[C@@H](Oc2cc(O)c3c(=O)c(O[C@@H]4O[C@H](CO)[C@H](O)[C@H](O)[C@H]4O)c(-c4ccc(O)cc4)oc3c2)[C@H](O)[C@H](O)[C@H]1O | 
Active | 3.46 | 3.96 | 94% | Active | 3.22 | Dose-dependent effect | C[C@@H]1O[C@@H](Oc2cc(O)c3c(=O)c(O[C@@H]4O[C@H](CO)[C@@H](O)[C@H](O)[C@H]4O)c(-c4ccc(O)cc4)oc3c2)[C@H](O)[C@H](O)[C@H]1O | inhibition [7]: 45%
Active | 3.92 | 3.82 | Active | 88% | 3.62 | Dose-dependent effect | CC(=O)OC[C@]1(O)CO[C@H](Oc2c(-c3ccc(O)cc3)oc3cc(O[C@@H]4O[C@@H](C)[C@H](O)[C@@H](O)[C@H]4O)cc(O)c3c2=O)[C@H]1O | inhibition (Triticum aestivum [8]): 44%; inhibition (Triticum aestivum [9]): 99%; inhibition [10]: 22%; pIC50 (MCF7 [11]): 3.46; pIC50 (HeLa [12]): 3.46; pIC50 (HepG2 [13]): 3.39
 |  | 3.66 | Active | Active |  |  | C[C@@H]1O[C@@H](Oc2cc(O)c3c(=O)c(O[C@@H]4O[C@H](CO)[C@@H](O)[C@H](O)[C@H]4O[C@@H]4O[C@@H](C)[C@H](O)[C@@H](O)[C@H]4O)c(-c4ccc(O)cc4)oc3c2)[C@H](O)[C@H](O)[C@H]1O | 
